{"data": "Published values pooled from the literature", "target": "Ephrin type-B receptor 3 (EPHB3, Homo sapiens, UniProt P54753)", "One construct used (P54753 1-998)": "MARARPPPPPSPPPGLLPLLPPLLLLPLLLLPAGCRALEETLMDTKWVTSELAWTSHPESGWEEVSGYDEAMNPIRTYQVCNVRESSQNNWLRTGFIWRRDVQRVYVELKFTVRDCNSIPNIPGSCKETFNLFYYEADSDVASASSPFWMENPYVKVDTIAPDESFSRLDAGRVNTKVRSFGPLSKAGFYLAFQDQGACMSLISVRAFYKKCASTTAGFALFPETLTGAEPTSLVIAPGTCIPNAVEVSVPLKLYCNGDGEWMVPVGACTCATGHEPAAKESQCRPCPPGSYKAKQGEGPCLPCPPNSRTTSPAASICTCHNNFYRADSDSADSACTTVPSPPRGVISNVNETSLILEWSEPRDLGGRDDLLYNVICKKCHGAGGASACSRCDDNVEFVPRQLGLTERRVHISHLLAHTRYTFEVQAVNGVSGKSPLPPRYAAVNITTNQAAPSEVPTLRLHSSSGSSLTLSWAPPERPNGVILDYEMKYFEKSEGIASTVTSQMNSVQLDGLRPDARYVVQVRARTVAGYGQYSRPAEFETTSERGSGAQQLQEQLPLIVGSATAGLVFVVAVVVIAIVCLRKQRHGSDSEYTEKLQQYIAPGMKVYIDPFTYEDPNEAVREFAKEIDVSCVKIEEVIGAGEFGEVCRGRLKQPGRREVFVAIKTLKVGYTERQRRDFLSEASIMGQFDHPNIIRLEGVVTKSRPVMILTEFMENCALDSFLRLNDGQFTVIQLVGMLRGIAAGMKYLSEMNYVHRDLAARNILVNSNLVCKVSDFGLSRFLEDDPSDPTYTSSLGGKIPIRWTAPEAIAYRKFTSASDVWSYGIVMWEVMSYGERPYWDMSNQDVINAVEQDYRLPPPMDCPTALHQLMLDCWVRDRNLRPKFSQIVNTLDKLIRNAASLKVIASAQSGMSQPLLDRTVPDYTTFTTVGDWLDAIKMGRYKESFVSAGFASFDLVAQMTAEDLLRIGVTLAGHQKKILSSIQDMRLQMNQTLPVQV", "note": "Protocols differ between the studies behind these lines."}
{"Structure (SMILES)": "C[C@@H](c1cccc(C#N)c1)n1cc(Cl)cc(C(N)=O)c1=N", "assay": "cell-free assay, competition with immobilised ligand", "setting": "1 µM", "remaining binding": "85%"}
{"Structure (SMILES)": "COc1cnc(Nc2cccc(S(N)(=O)=O)c2)nc1N1CCN(c2ccccc2)C(=O)C1", "assay": "binding, competition with immobilised ligand", "setting": "1 µM", "remaining binding": "100%"}
{"Structure (SMILES)": "Cc1cnc(Nc2ccc(C(=O)N3CCC(N4CCCC4)CC3)cc2)nc1-c1cc2ccccc2s1", "assay": "binding, competition with immobilised ligand", "setting": "1 µM", "remaining binding": "77%"}
{"Structure (SMILES)": "c1cnn2ncc(-c3ccnc(N4CCC45COC5)n3)c2c1", "assay": "binding", "setting": "1 µM", "remaining binding": "87%"}
{"Structure (SMILES)": "COCCOc1nc(-c2ccc(Cl)nc2)nc2c1CN(C(=O)c1ncn3ccccc13)CC2", "assay": "cell-free assay, competition with immobilised ligand", "setting": "0.1 µM", "remaining binding": "100%"}
{"Structure (SMILES)": "COc1ncc2cc3ccccc3nc2c1C#N", "assay": "cell-free assay, competition with immobilised ligand", "setting": "5 µM", "remaining binding": "1.4%"}
{"Structure (SMILES)": "CN(C)c1nccc(-c2cnc3ncccn23)n1", "assay": "binding", "setting": "1 µM", "remaining binding": "91%"}
{"Structure (SMILES)": "c1cncc(-c2cccc(Nc3nccc(NC4CCCCC4)n3)c2)c1", "assay": "binding, competition with immobilised ligand", "setting": "10 µM", "remaining binding": "89%"}
{"Structure (SMILES)": "N[C@H]1CCN(c2nccc(-c3cnn4ncccc34)n2)C1", "assay": "binding", "setting": "1 µM", "remaining binding": "97%"}
{"Structure (SMILES)": "CNC(=O)Nc1ccc2c(c1)CC[C@@]21OC(=O)N(CC(=O)N(Cc2ccc(F)cc2)[C@@H](C)C(F)(F)F)C1=O", "assay": "cell-free assay, competition with immobilised ligand", "setting": "1 µM", "remaining binding": "80%"}
{"Structure (SMILES)": "C[C@@H]1CCN(c2nccc(-c3cnn4ncccc34)n2)C1", "assay": "binding", "setting": "1 µM", "remaining binding": "100%"}
{"Structure (SMILES)": "CCN1CCN(Cc2ccc(C(=O)Nc3ccc(C)c(Oc4ccc5c(c4)CC(=O)N5)c3)cc2C(F)(F)F)CC1", "assay": "binding, competition with immobilised ligand", "setting": "1 µM", "remaining binding": "100%"}
{"Structure (SMILES)": "O=C(Nc1c[nH]nc1C(=O)NC1CCNCC1)c1cc(F)cc(F)c1", "assay": "binding, competition with immobilised ligand", "setting": "1 µM", "remaining binding": "100%"}
{"Structure (SMILES)": "COc1ccc2c(c1)O[C@H](c1ccc(OC)c(OC)c1)C[C@@H]2NC(=O)C1(c2ccc3c(c2)OC(F)(F)O3)CC1", "assay": "cell-free assay, competition with immobilised ligand", "setting": "1 µM", "remaining binding": "91%"}
{"Structure (SMILES)": "CC1CCCN1c1nccc(-c2cnn3ncccc23)n1 (centres unmarked)", "assay": "binding", "setting": "1 µM", "remaining binding": "89%"}
{"Structure (SMILES)": "Cc1cc(-n2nc(Cc3cc(F)cc(C(F)(F)F)c3)nc2C)ccc1C(N)=O", "assay": "cell-free assay, competition with immobilised ligand", "setting": "1 µM", "remaining binding": "100%"}
{"Structure (SMILES)": "O=C(c1ccc(Nc2nccc(-c3cc4ccccc4s3)n2)cc1)N1CCC(N2CCCC2)CC1", "assay": "binding, competition with immobilised ligand", "setting": "1 µM", "remaining binding": "100%"}
{"Structure (SMILES)": "O=C(O)c1cc(-c2ccc(C3CCNCC3)cc2)c2ccc(-c3ccc(C(F)(F)F)cc3)cc2c1", "assay": "cell-free assay, competition with immobilised ligand", "setting": "1 µM", "remaining binding": "100%"}
{"Structure (SMILES)": "CN(C)c1nccc(-c2cnn3ncccc23)n1", "assay": "binding", "setting": "1 µM", "remaining binding": "88%"}
{"Structure (SMILES)": "O=C(NCCCN1CCOCC1)c1ccc(Nc2nccc(-c3cc4ccccc4s3)n2)cc1", "assay": "binding, competition with immobilised ligand", "setting": "1 µM", "remaining binding": "93%"}
